Assay outcomes deposited in PubChem BioAssay by The Scripps Research Institute Molecular Screening Center.
A selection: hits, their analogues and other compounds. The true share with any hit is near 1.9%.
HCV NS3 hel inh: blocks Hepatitis C virus NS3 helicase unwinding. inhibition, % at 10.9 µM. NS3 helicase DNA unwinding, Cy5 molecular beacon fluorescence. hit rate 0.56% among 290,000;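 active = inhibition above the mean of all tested compounds plus 3 SD, set per campaign, cut at about 35% in these data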;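 also: 0% = DMSO wells and 100% = thioflavine S control wells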
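Material: hepatitis C virus NS3 helicase domain fragment enzyme; measured by: Cy5 fluorescence, 0 and 60 min reads; control set: DMSO and thioflavine S; incubation: 60 min unwinding reaction at 25 °C after ATP addition; read-out basis: % inhibition from 60/0 min fluorescence ratio, DMSO 0%, thioflavine S 100%; repeats: singlicate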
PP1 inh: blocks human PP1-alpha phosphatase, a PP5 counter-screen | P62136 | purified PP1alpha, OMFP fluorescence | inhibition, % at 6.7 µM | hit rate 0.9% among 320,000 | AID 2235;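 active = inhibition above the mean inhibition of all tested compounds plus 3 SD, computed separately for each screening campaign, cut at about 15% in these data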
EBNA-1 inh: blocks EBNA-1 binding to DNA; inhibition, % at 14.8 µM; hit rate 0.34% among 300,000; EBNA-1 DNA binding, fluorescence polarization; in the data active = inhibition above about 28%
HCV core dimer: HCV core protein dimerization inhibition | TR-FRET GST/Flag-core106 dimerization, 1536-well | inhibition, % at 5 µM | hit rate 0.33% among 300,000 | AID 1899;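 active = inhibition above the mean of all tested compounds plus 3 SD, set per screening campaign, cut at about 45% in these data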
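Test system: GST/Flag-tagged HCV core106 proteins; Medium: KF-containing HEPES buffer, pH 7.45, DTT, CHAPS, BSA; Times: compound-protein-antibody incubation 4 h at 22.5 °C; Detection: TR-FRET 671 and 617 nm emission; Benchmarks: wells lacking GST-core106 and wells with excess unlabelled core106.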
ZTA DNA inh: blocks Epstein-Barr virus ZTA, an EBNA-1 counter-screen; P03206; ZTA-DNA binding, fluorescence polarization; inhibition, % at 11 µM; hit rate 0.15% among 320,000; AID 2234; in the data active = inhibition above about 33%
PP1 inh confirm: confirmation of human PP1 phosphatase inhibitors; shares compounds with PP1 inh; purified PP1alpha, OMFP substrate fluorescence; inhibition, % at 6.7 µM; hit rate 52% among 1,900; AID 2358;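 active = mean PP1 inhibition above a set limit taken from the earlier primary screen, cut at about 15% in these data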
PP5 inh counter: PP5 phosphatase inhibition, counter-screen for PP1 inhibitors; inhibition, % at 6.7 µM; hit rate 4% among 1,900; purified PP5c, OMFP fluorescence; AID 2360; shares compounds with PP1 inh;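 active = mean PP5 inhibition over triplicate wells above about 9.5% taken from the earlier PP1 screen, limit read from the data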
Target sequence (P53041 whole entry, looked up): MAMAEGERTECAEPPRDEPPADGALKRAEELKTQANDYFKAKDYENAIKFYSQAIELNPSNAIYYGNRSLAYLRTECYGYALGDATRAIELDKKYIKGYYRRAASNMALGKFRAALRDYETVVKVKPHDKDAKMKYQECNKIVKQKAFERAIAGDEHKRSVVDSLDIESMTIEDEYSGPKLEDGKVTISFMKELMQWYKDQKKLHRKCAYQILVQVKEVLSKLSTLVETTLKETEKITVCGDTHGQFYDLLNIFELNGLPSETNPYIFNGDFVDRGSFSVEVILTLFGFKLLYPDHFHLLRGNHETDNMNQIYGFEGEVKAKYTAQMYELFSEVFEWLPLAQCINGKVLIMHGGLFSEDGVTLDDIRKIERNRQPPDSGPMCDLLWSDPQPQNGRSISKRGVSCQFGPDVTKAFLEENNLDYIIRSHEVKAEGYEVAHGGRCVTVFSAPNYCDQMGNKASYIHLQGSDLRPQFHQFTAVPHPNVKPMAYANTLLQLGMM
* marks the source's active call; other numbers are inactive results; . = no result shown.

SMILES	HCV NS3 hel inh	PP1 inh	EBNA-1 inh	HCV core dimer	ZTA DNA inh	PP1 inh confirm	PP5 inh counter
CCc1nnc(NC(=O)CN2CCN(Cc3cccc(OC)c3)CC2)s1	-8.6	-5.1	4.7	7.2	1.6	.	.
Cc1ccc(-n2nc3ccc(N)cc3n2)cc1	25.4	-3.2	0.3	5.3	8.9	.	.
CCn1c(CCC(=O)N(C)CC(=O)Nc2cccc(F)c2)nc2cc(S(=O)(=O)N(C)C)ccc21	.	0.7	0.4	-7.2	8.9	.	.
CC(=O)NC(c1ccc(C)cc1)c1cc(Cl)c2cccnc2c1O (stereo not given)	31.3	.	.	.	.	.	.
CCc1ccc(NC(=O)Cn2c(=O)c3cccn3c3ccccc32)cc1	-35.1	22.0*	9.6	-13.4	-4.8	18.0*	-1.1
CSc1nc(NCCOCCO)c2sc3nc(-c4ccco4)c4c(c3c2n1)CCC4	30.2	44.9*	-2.2	87.0*	11.5	25.3*	-0.5
COc1cc(/C=C2\SC(=N)N(c3ccc(F)cc3)C2=O)ccc1O	-0.1	26.4*	-3.8	-8.0	-2.8	20.1*	-1.0
CC(=O)C1=C(c2ccccc2)NC(=O)NC1c1ccccc1 (stereo not given)	-5.8	0.9	-13.8	0.8	-2.5	.	.
CCc1ccc(N=C2NC(=O)/C(=C/c3ccc(OCC(=O)O)c(OC)c3)S2)cc1	8.5	.	.	.	.	.	.
O=C(O)COc1ccccc1-c1nc(-c2ccccc2)c(-c2ccccc2)[nH]1	-27.0	0.3	-2.8	0.2	1.8	.	.
FC(F)(F)c1cc(CCN2CCNC[C@H]2Cc2cccc3ccccc23)cc(C(F)(F)F)c1	.	22.5*	2.9	-6.7	-7.7	-1.6	1.0
COc1cc(/C=N/N=C(N)N)ccc1OCc1ccc(Cl)cc1	-44.7	13.5	-11.7	-13.9	-3.1	.	.
COc1ccccc1OCC(=O)Nc1cccc(-c2nnc(-c3ccco3)o2)c1	11.6	1.7	5.7	3.5	-2.0	.	.
O=C(CSc1nc2ccc(NC(=O)CSc3nnnn3Cc3ccccc3)cc2s1)Nc1ccccc1	-6.3	22.2*	16.6	23.7	13.3	8.1	-6.8
COc1cccc(/C=N/NC(=O)N/N=C/c2cccc(OC)c2O)c1O	-1.6	21.5*	-5.7	-7.4	-11.4	16.0*	-6.6
CCCOc1ccc(C2C(C(=O)c3cc4ccccc4o3)=C(O)C(=O)N2c2cc(C)on2)cc1OC (stereo not given)	6.1	33.3*	-15.5	-0.3	0.5	36.8*	-1.5
O=C(/C=C/c1cn(-c2ccccc2)nc1-c1cccnc1)c1ccco1	-7.5	18.5*	-1.6	61.8*	-3.0	-3.1	-0.7
N#Cc1c(SCC(=O)Nc2nncs2)sc2c(O)cc(=O)[nH]c12	24.5	42.0*	18.3	-49.4	7.7	10.1	5.8
O=C(c1ccco1)N1CCN(c2ncnc3c2nnn3Cc2ccccc2Cl)CC1	4.2	40.9*	7.7	3.5	-6.1	43.7*	-3.6
Cc1ccc2[nH]c(=O)c(-c3nc4cc(C)ccn4c3NCc3ccco3)cc2c1	-13.8	18.2*	-2.3	6.2	-5.1	20.6*	2.9
Cc1ccc(C(=O)Nc2ccccc2C(=O)O)cc1S(=O)(=O)NCc1ccccc1	22.3	0.5	-10.4	2.4	-11.8	.	.
CCCCCCCCCCOC(=O)Cn1c(COc2ccccc2C)[n+](C)c2ccccc21	-40.5	44.5*	13.4	-9.3	7.9	15.9*	3.6
O=C(COC(=O)c1cccs1)NCc1ccco1	.	-5.0	-1.6	5.7	3.0	.	.
Clc1ccc(C(Cn2ccnc2)OCc2c(Cl)cccc2Cl)c(Cl)c1 (stereo not given)	.	25.6*	-13.7	18.0	1.8	18.4*	-2.9
O=C(NCCC(=O)N1CCCC(C(F)(F)F)C1)c1ccccc1Cl (stereo not given)	0.4	-1.3	12.6	-1.9	6.1	.	.
SMILES	HCV NS3 hel inh	PP1 inh	EBNA-1 inh	HCV core dimer	ZTA DNA inh	PP1 inh confirm	PP5 inh counter
O=C(Nc1nccs1)c1cc2c(s1)-c1ccccc1OC2	1.8	22.6*	10.8	-30.1	-0.4	26.2*	-3.9
O=c1cc(-c2ccc(O)c(O)c2)oc2cc(O)cc(O)c12	.	1.5	-5.4	-6.1	10.1	.	.
COCCn1c(C)cc(C2=NNC(=Nc3ccccc3F)SC2)c1C	1.1	11.6	5.4	18.7	28.4	.	.
Cc1oc(-c2ccccc2)nc1C(=O)N1CCN(c2ccc(F)cc2)CC1	12.2	-1.8	-2.7	-0.6	-2.6	.	.
COc1cccc(CNC(=O)c2ccccc2SCC(=O)N2CCCC2)c1	.	26.0*	-8.5	-6.7	1.0	-5.4	-5.9
O=C(CSc1ccc2nnc(-c3ccc(Cl)cc3)n2n1)N1CCCc2ccccc21	2.6	24.3*	4.2	15.8	6.4	13.2	-6.3
C=CCOC(=O)C(=O)/C=C/c1ccc2c(c1)Cc1ccccc1-2	31.9	21.4*	3.4	4.8	-1.2	17.7*	0.4
OCC1CCCCN1CC(O)COC(c1ccc(F)cc1)c1ccc(F)cc1 (stereo not given)	4.5	-3.8	-4.3	-3.8	-12.8	.	.
O=C(O)c1ccc(Cn2cnc3scc(-c4ccccc4)c3c2=O)cc1	6.1	1.6	12.3	1.4	10.5	.	.
Cc1ccc(N2CC(C(=O)OCC(=O)NNC(=O)c3ccccc3)CC2=O)cc1 (stereo not given)	.	34.7*	5.8	0.8	5.0	-3.0	-2.7
COc1ccc(-c2cnc3n2CCCCC3)cc1	-0.8	-3.9	-0.2	-6.2	-10.9	.	.
COc1ccc(C(NC(=O)c2cccnc2)c2cc(Cl)c3cccnc3c2O)cc1OC (stereo not given)	4.4	34.4*	2.0	-1.6	-7.9	22.5*	-1.9
Clc1ccc(C2=C3CCCCn4c(-c5ccccc5)c[n+](c43)C2)cc1	-79.8	18.0*	7.4	8.0	3.0	-11.8	-0.6
CCOc1ccccc1CN1CCCC(C(=O)Nc2cccc(-n3cccn3)c2)C1 (stereo not given)	-67.4	-1.5	-2.5	-6.9	-4.8	.	.
O=C(Nc1nc2ccccc2s1)c1cc2c(s1)-c1ccccc1OC2	-2.6	-17.9	18.4	-7.9	6.3	.	.
O=C(Nc1ccc(F)cc1)Nc1ccc(N2CCCC2)c(S(=O)(=O)Nc2ccccc2Cl)c1	-9.1	24.4*	1.1	13.6	1.4	9.9	4.6
COCCNC(=S)N1CCC(C(=O)c2ccc(C)cc2)CC1	10.6	-0.8	-6.1	-11.9	-12.3	.	.
O=C(c1cc([N+](=O)[O-])ccc1N1CCOCC1)N1CCN(S(=O)(=O)c2cc(Cl)ccc2Cl)CC1	.	-3.5	7.8	4.3	-3.2	.	.
COC(=O)c1ccc(C2/C(=C(/O)c3ccc(OC(C)C)cc3)C(=O)C(=O)N2c2cc(C)on2)cc1 (stereo not given)	21.4	19.8*	4.8	11.4	14.4	8.5	-5.1
